Data on 9 compounds can be found in ChEMBL document CHEMBL4270486, “Anti-inflammatory Activity of Natural Geranylated Flavonoids: Cyclooxygenase and Lipoxygenase Inhibitory Properties and Proteomic Analysis” (J Nat Prod, 2017).

Each structure is given as a SMILES string. Activity calls are given as the source filed them. The rule behind the calls is not given here.

In general, IC50 refers to the concentration at which inhibition is half-maximal.

In data set [1] the test system is THP-1. Nature of the data set: Inhibition of LPS-induced increase in CCL5 protein expression in LPS-stimulated human THP1 cells at 2 uM by proteomic analysis relative to untreated control. It counts as functional, cell-based. Put shortly:
(§1)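 THP-1 monocytes in RPMI 1640 with 10% FBS and 2 mM L-glutamine, differentiated to macrophages with phorbol myristate acetate, then 24 h serum-free. Pretreatment 1 h with compound in DMSO (2 μM final) or DMSO alone, then LPS (E. coli 0111:B4, 1.0 μg/mL) for 24 h. Filter-aided trypsin digestion, iTRAQ 4-plex labelling, LC-MS/MS. Five biological replicates pooled per group.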

Data set [2] concerns THP-1. Nature of the data set: Increase in COX2 protein expression in human THP1 cells at 2 uM by proteomic analysis relative to untreated control. The format is ADME, cell-based. The conditions noted are these: thp-1, 2 µM. The gist of the method:
as §1

For data set [3], the target named is T1, Prostaglandin G/H synthase 1 (Ovis aries, UniProt P05979).
T1 sequence (P05979 whole entry): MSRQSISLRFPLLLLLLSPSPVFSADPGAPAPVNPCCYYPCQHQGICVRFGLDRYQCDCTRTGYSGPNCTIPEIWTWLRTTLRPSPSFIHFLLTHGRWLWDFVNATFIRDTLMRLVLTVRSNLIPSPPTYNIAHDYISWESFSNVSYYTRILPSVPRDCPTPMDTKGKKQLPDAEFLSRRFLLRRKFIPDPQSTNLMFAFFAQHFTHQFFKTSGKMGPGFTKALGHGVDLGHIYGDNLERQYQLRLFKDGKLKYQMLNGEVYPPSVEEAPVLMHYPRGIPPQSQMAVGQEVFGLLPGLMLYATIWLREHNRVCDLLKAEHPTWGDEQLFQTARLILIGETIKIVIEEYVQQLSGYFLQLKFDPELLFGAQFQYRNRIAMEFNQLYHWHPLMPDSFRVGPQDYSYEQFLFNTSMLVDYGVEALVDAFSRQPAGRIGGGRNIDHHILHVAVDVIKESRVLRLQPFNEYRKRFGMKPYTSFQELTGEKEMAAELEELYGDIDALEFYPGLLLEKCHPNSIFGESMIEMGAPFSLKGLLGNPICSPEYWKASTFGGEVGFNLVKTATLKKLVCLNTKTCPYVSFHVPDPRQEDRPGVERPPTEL
Description: Inhibition of ram seminal vesicle COX1 assessed as reduction in PGE2 formation pre-incubated for 5 mins before arachidonic acid addition and measured after 20 mins by ELISA. The gist of the method: (§2)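 COX-1 from ram seminal vesicles (1 unit) or human recombinant COX-2 (0.5 unit) in 100 mM Tris pH 8.0 with 5 μM hematin, 18 mM L-epinephrine and 50 μM Na2EDTA. Compound in DMSO preincubated 5 min at room temperature. Arachidonic acid added, 20 min at 37 °C, stopped with formic acid. PGE2 by ELISA (A405).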
For orientation: ELISA stands for enzyme-linked immunosorbent assay.

Data set [4] concerns the target T2, Prostaglandin G/H synthase 2 (Homo sapiens, UniProt P35354).
T2 sequence (P35354 whole entry): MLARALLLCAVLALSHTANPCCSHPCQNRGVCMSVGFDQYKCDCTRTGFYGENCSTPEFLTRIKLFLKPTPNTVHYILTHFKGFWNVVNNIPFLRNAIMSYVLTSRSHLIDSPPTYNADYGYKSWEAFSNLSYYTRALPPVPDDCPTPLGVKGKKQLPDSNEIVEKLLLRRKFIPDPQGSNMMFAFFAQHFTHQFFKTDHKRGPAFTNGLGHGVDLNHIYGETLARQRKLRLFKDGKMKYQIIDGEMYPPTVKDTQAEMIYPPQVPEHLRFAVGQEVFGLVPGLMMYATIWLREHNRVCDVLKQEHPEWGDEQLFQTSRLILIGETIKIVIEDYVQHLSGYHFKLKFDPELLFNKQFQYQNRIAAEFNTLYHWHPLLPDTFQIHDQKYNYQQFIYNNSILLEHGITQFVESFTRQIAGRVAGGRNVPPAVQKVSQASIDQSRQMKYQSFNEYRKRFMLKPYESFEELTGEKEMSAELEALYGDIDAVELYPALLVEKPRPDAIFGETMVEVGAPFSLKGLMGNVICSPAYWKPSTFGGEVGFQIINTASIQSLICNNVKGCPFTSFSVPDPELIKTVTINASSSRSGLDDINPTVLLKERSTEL
Nature of the data set: Inhibition of human recombinant COX2 assessed as reduction in PGE2 formation pre-incubated for 5 mins before arachidonic acid addition and measured after 20 mins by ELISA.

The subject of data set [5] is THP-1. Nature of the data set: Inhibition of LPS-induced increase in CXCL1 protein expression in LPS-stimulated human THP1 cells at 2 uM by proteomic analysis relative to untreated control. The format is functional, cell-based. Put shortly:
as §1

In data set [6] the target is T3, Polyunsaturated fatty acid 5-lipoxygenase (Homo sapiens) (UniProt P09917).
T3 sequence (whole entry): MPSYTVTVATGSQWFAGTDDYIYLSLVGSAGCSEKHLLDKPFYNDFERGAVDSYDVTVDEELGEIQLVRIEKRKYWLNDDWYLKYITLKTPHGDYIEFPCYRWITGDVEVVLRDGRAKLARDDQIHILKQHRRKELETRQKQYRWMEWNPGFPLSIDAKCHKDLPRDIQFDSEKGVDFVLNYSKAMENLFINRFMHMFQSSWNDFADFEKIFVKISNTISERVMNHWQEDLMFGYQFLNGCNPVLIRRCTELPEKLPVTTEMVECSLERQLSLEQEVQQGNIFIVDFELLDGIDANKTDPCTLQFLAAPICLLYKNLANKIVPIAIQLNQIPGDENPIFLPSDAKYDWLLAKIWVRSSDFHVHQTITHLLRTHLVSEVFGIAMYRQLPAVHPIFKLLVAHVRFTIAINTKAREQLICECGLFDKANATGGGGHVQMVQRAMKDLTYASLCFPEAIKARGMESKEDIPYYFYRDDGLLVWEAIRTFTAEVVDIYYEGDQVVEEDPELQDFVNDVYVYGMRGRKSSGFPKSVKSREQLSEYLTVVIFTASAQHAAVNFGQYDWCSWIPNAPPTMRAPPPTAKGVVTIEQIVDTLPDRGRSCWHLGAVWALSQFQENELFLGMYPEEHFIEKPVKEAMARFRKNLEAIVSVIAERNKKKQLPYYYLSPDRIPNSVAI
Description: Inhibition of human recombinant 5-LOX assessed as reduction in leukotriene B4 production at 20 uM pre-incubated for 10 mins before arachidonic acid addition and measured after 10 mins by ELISA. Put shortly: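 Human recombinant 5-LOX, 1 unit/reaction, in PBS pH 7.4 containing 1 mM Na2EDTA and 200 μM ATP. Test compound in DMSO incubated 10 min at 4 °C. Reaction started with CaCl2 and arachidonic acid, 10 min at 37 °C, stopped with formic acid. LTB4 measured by ELISA (A405). […] Screening at 20 μM; ≥3 experiments, duplicate wells.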

Data set [7] deals with THP-1. Nature of the data set: Increase in COX2 protein expression in LPS-stimulated human THP1 cells at 2 uM by proteomic analysis relative to untreated control. The format is functional. The gist of the method: as §1
For data set [8], the system named is THP-1. Description: Inhibition of LPS-induced increase in CCL1 protein expression in LPS-stimulated human THP1 cells at 2 uM by proteomic analysis relative to untreated control. The format is functional, cell-based. Put shortly: as §1
Data set [9] concerns the target T4, Prostaglandin G/H synthase 2 (Homo sapiens) (UniProt P35354).
T4 sequence (whole entry): T2 sequence (P35354 whole entry)
Description: Inhibition of human recombinant COX2 assessed as reduction in PGE2 formation at 20 uM pre-incubated for 5 mins before arachidonic acid addition and measured after 20 mins by ELISA. The gist of the method: as §2

Data set [10] relates to THP-1. Nature of the data set: Inhibition of LPS-induced increase in IL1 protein expression in LPS-stimulated human THP1 cells at 2 uM by proteomic analysis relative to untreated control. The format is functional, cell-based. Put shortly: as §1
Data set [11] deals with THP-1. Description: Inhibition of LPS-induced decrease in VIP2 protein expression in LPS-stimulated human THP1 cells at 2 uM by proteomic analysis relative to untreated control. The format is functional, cell-based. Put shortly:
as §1

In data set [12] the test system is THP-1. Description: Increase in RNF207 protein expression in human THP1 cells at 2 uM by proteomic analysis relative to untreated control. It counts as ADME, cell-based. The conditions noted are these: read-out: FC. The gist of the method:
as §1

In data set [13] the test system is THP-1. Nature of the data set: Increase in TX1B3 protein expression in human THP1 cells at 2 uM by proteomic analysis relative to untreated control. It counts as ADME, cell-based. The conditions noted are these: read-out: FC. Put shortly: as §1
For data set [14], the target named is T5, Polyunsaturated fatty acid 5-lipoxygenase (Homo sapiens, UniProt P09917).
T5 sequence (P09917 whole entry): T3 sequence (whole entry)
Nature of the data set: Inhibition of human recombinant 5-LOX assessed as reduction in leukotriene B4 production pre-incubated for 10 mins before arachidonic acid addition and measured after 10 mins by ELISA. Put shortly:
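Human recombinant 5-LOX, 1 unit/reaction, in PBS pH 7.4 containing 1 mM Na2EDTA and 200 μM ATP. Test compound in DMSO incubated 10 min at 4 °C. Reaction started with CaCl2 and arachidonic acid, 10 min at 37 °C, stopped with formic acid. LTB4 measured by ELISA (A405). Screening at 20 μM; ≥3 experiments, duplicate wells.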

Data set [15] has as its system THP-1. Nature of the data set: Inhibition of LPS-induced increase in TNFalpha protein expression in LPS-stimulated human THP1 cells at 2 uM by proteomic analysis relative to untreated control. It counts as functional, cell-based. The gist of the method: as §1
Data set [16] can be described thus: Selectivity index, ratio of IC50 for ram seminal vesicle COX1 to IC50 for human recombinant COX2.
For data set [17], the target named is T3, Polyunsaturated fatty acid 5-lipoxygenase (Homo sapiens). Description: Potency index, ratio of IC50 for zileuton to IC50 for test compound fior inhibition of human recombinant 5-LOX assessed as reduction in leukotriene B4 production pre-incubated for 10 mins before arachidonic acid addition and measured after 10 mins by ELISA.

With `CC(C)=CCC/C(C)=C/Cc1c(O)cc2c(c1O)C(=O)C[C@@H](c1ccc(O)c(O)c1)O2` [NYMPHAEOL A], the inhibition result in [1], in [5], in [6], in data set [8], in data set [9] and in data set [10] was “Active” throughout. For the same compound, the inhibition entry in [11] and in data set [15] was “Active” throughout. For the same compound, the Activity result in data set [2] is listed as “Non-Toxic”. Further, the IC50 in data set [3] was 1.8 µM; in data set [4], 4.2 µM; in [14], 0.05 µM. Also, the “fold change (FC)” value in data set [7] came to 1.55. Moreover, the fold induction at 2 µM was 2.09 in data set [12] and 1.88 in data set [13].

`CC(C)=CCCC1(C)C=Cc2c(cc3c(c2O)C(=O)C[C@@H](c2cc(O)cc(O)c2)O3)O1` (some centres not stated): in data set [6], the inhibition result is “Active”. In data set [14], the IC50 amounted to 0.35 µM.

On to `CC(C)=CCC/C(C)=C/Cc1c(O)cc2occc(=O)c2c1O`, for which the inhibition result in data set [6] is “Active”. In [14], the IC50 came out at 2.46 µM.

Consider `COc1cc([C@@H]2CC(=O)c3c(cc(O)c(C/C=C(\C)CCC=C(C)C)c3O)O2)cc(O)c1OC`, for which the IC50 in data set [3] stood at 4.2 µM; in [4], 6.4 µM. The Ratio IC50 in [16] is 0.66. The inhibition result in data set [9] is “Active”.

Regarding `COc1cc(C2CC(=O)c3c(cc4c(c3O)C=CC(C)(CCC=C(C)C)O4)O2)cc(OC)c1O` (configuration not stated), in data set [6], the inhibition entry was “Active”. In addition, the IC50 in data set [14] came to 0.37 µM.

In the case of `COc1cc([C@@H]2CC(=O)c3c(cc(O)c(C/C=C(\C)CCC=C(C)C)c3O)O2)cc(O)c1O`, the figures for the Ratio IC50 in [17] and in data set [16] were 10 and 0.31, respectively. In addition, the IC50 in data set [3] is 3.3 µM; in data set [4] it was 10.6 µM; in [14] it was 0.06 µM. For the same compound, the inhibition result in [6] and in data set [9] was “Active” each time.

Consider `COc1cc([C@@H]2CC(=O)c3c(cc4c(c3O)C=CC(C)(CCC=C(C)C)O4)O2)ccc1O` (some centres not stated), for which the IC50 in data set [3] came to 26.3 µM; in [4], 9.5 µM. Further, in [16], the Ratio IC50 was 2.8. Further, the inhibition entry in [9] was “Active”.

Take `COc1cc([C@@H]2CC(=O)c3c(cc(O)c(C/C=C(\C)CCC=C(C)C)c3O)O2)cc(OC)c1O`: the inhibition result in data set [6] is “Active”. The IC50 in data set [14] was 0.38 µM.

As for `CC(C)=CCC/C(C)=C/Cc1c(O)cc2c(c1O)C(=O)C[C@@H](c1ccc(O)cc1)O2` [BONANNIONE A], the IC50 in [3] was 3.7 µM; in data set [4], 6 µM. Also, the Ratio IC50 in data set [16] stood at 0.62. Moreover, the inhibition result in data set [9] is “Active”.
